Experimental data gathered from unrelated publications.
Compare with care: the assays were run in different laboratories.
Target: Mitogen-activated protein kinase kinase kinase kinase 4 (MAP4K4, Homo sapiens, UniProt O95819)

Structure (SMILES) | observed | action | method | tested at | endpoint | result
C=CC(=O)N1CCC([C@@H]2CCNc3c(C(N)=O)c(-c4ccc(Oc5ccccc5)cc4)nn32)CC1 | enzyme activity | inhibitor | – | 1 µM | inhibition | 23%
C1=C/COCc2cc(ccc2OCCN2CCCC2)Nc2nccc(n2)-c2cccc(c2)COC/1 | binding | – | – | 0.1 µM | remaining binding | 55%
C[C@H]1CC[C@H](n2c3cnccc3c3cnc(Nc4ccc5c(n4)CCN(C(=O)CO)C5)nc32)CC1 | binding | – | competition with immobilised ligand | 1 µM | remaining binding | 100%
Cc1cc(O)c(-c2ccc([C@@H](C)CN(C)C)cc2)c2c1[nH]c(=O)c1sccc12 | enzyme activity | inhibitor | – | 0.1 µM | inhibition | -4%
CCCCC(=O)Nc1ccc(-c2ccc3ncn(CCC)c(=O)c3c2)cn1 | binding | – | competition with immobilised ligand | 0.5 µM | remaining binding | 100%
C#Cc1cc(-c2cc(Nc3nc(N[C@@H](C)c4ccc(F)cn4)ncc3Cl)n[nH]2)ccc1C=O | enzyme activity | inhibitor | – | 0.2 µM | inhibition | 11.9%
C=CC(=O)N1CCC[C@@H](n2nc(-c3ccc(Oc4ccccc4)cc3)c3c(N)ncnc32)C1 | enzyme activity | inhibitor | – | 1 µM | inhibition | 4%
COc1ccc2oc(-c3ccc4nc(N)oc4c3)c/c(=N\c3ccccc3NC(=O)CCN)c2c1 | binding | – | – | 1 µM | remaining binding | 96%
CC(C)S(=O)(=O)c1ccc2nccc(Nc3ccc4sc(C5CCCC5)nc4c3)c2c1 | enzyme activity | inhibitor | – | 1 µM | activity vs control | 110%
COc1ccc2[nH]c3c4[nH]c5ccc(OC)cc5c4c4c(c3c2c1)C(=O)NC4=O | binding | – | competition with immobilised ligand | 1 µM | remaining binding | 2.7%
